# From ChEMBL document CHEMBL1137764, “Design, synthesis, antibacterial activity and physicochemical parameters of novel N-4-piperazinyl derivatives of norfloxacin” (Bioorg Med Chem, 2009)
# Assays:
# Pseudomonas aeruginosa [1] = test: Antimicrobial activity against Pseudomonas aeruginosa at 4 ug/ml after 24 hrs by agar diffusion technique; type: functional; settings: read-out: DIZ
# In short: (§1)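 Strains came from a university microbiology department. Inocula were 10⁶ CFU/mL. Mueller-Hinton agar was seeded with culture, poured 3–4 mm thick, and 10 mm cups were bored. Compounds were dissolved in DMF (10 mg/mL stock), diluted, and the solution was placed in the cups. Plates were incubated at 37 °C overnight. Inhibition zone diameter (mm) was read at 24 h.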
# Pseudomonas aeruginosa [2] = test: Antimicrobial activity against Pseudomonas aeruginosa at 16 ug/ml after 24 hrs by agar diffusion technique; type: functional; settings: read-out: DIZ; in short: as §1
# Pseudomonas aeruginosa [3] = test: Antimicrobial activity against Pseudomonas aeruginosa at 64 ug/ml after 24 hrs by agar diffusion technique; type: functional; settings: read-out: DIZ; in short: as §1
# Pseudomonas aeruginosa [4] = test: Antimicrobial activity against Pseudomonas aeruginosa at 128 ug/ml after 24 hrs by agar diffusion technique; type: functional; settings: read-out: DIZ; in short: as §1
# Pseudomonas aeruginosa [5] = test: Antimicrobial activity against Pseudomonas aeruginosa at 512 ug/ml after 24 hrs by agar diffusion technique; type: functional; settings: read-out: DIZ; in short: as §1
# Escherichia coli [6] = test: Antimicrobial activity against Escherichia coli at 4 ug/ml after 24 hrs by agar diffusion technique; type: functional; settings: read-out: DIZ; in short: as §1
# Escherichia coli [7] = test: Antimicrobial activity against Escherichia coli at 16 ug/ml after 24 hrs by agar diffusion technique; type: functional; settings: read-out: DIZ; in short: as §1
# Escherichia coli [8] = test: Antimicrobial activity against Escherichia coli at 64 ug/ml after 24 hrs by agar diffusion technique; type: functional; settings: read-out: DIZ; in short: as §1
# Escherichia coli [9] = test: Antimicrobial activity against Escherichia coli at 128 ug/ml after 24 hrs by agar diffusion technique; type: functional; settings: read-out: DIZ; in short: as §1
# Escherichia coli [10] = test: Antimicrobial activity against Escherichia coli at 512 ug/ml after 24 hrs by agar diffusion technique; type: functional; settings: read-out: DIZ; in short: as §1
# Klebsiella pneumoniae [11] = test: Antimicrobial activity against Klebsiella pneumoniae at 4 ug/ml after 24 hrs by agar diffusion technique; type: functional; settings: read-out: DIZ; in short: as §1
# Klebsiella pneumoniae [12] = test: Antimicrobial activity against Klebsiella pneumoniae at 16 ug/ml after 24 hrs by agar diffusion technique; type: functional; settings: read-out: DIZ; in short: as §1
# Klebsiella pneumoniae [13] = test: Antimicrobial activity against Klebsiella pneumoniae at 64 ug/ml after 24 hrs by agar diffusion technique; type: functional; settings: read-out: DIZ; in short: as §1
# Klebsiella pneumoniae [14] = test: Antimicrobial activity against Klebsiella pneumoniae at 128 ug/ml after 24 hrs by agar diffusion technique; type: functional; settings: read-out: DIZ; in short: as §1
# Klebsiella pneumoniae [15] = test: Antimicrobial activity against Klebsiella pneumoniae at 512 ug/ml after 24 hrs by agar diffusion technique; type: functional; settings: read-out: DIZ; in short: as §1
# Staphylococcus aureus [16] = test: Antimicrobial activity against Staphylococcus aureus at 4 ug/ml after 24 hrs by agar diffusion technique; type: functional; settings: read-out: DIZ; in short: as §1
# Staphylococcus aureus [17] = test: Antimicrobial activity against Staphylococcus aureus at 16 ug/ml after 24 hrs by agar diffusion technique; type: functional; settings: read-out: DIZ; in short: as §1
# Staphylococcus aureus [18] = test: Antimicrobial activity against Staphylococcus aureus at 64 ug/ml after 24 hrs by agar diffusion technique; type: functional; settings: read-out: DIZ; in short: as §1
# Staphylococcus aureus [19] = test: Antimicrobial activity against Staphylococcus aureus at 128 ug/ml after 24 hrs by agar diffusion technique; type: functional; settings: read-out: DIZ; in short: as §1
# Staphylococcus aureus [20] = test: Antimicrobial activity against Staphylococcus aureus at 512 ug/ml after 24 hrs by agar diffusion technique; type: functional; settings: read-out: DIZ; in short: as §1
# Pseudomonas aeruginosa [21] = test: Antimicrobial activity against Pseudomonas aeruginosa after 24 hrs by agar diffusion technique; type: functional; settings: for MIC: Pseudomonas aeruginosa, 24 h
# In short: (§2)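 Agar cup diffusion on Mueller-Hinton agar seeded from 10⁶ CFU/mL suspensions, with 10 mm cups in a 3–4 mm layer. Compounds were in DMF (10 mg/mL stock) at several concentrations. Plates were incubated at 37 °C and zones measured after 24 h. MIC was taken as the intercept of the plot of log concentration against inhibition zone diameter.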
# Escherichia coli [22] = test: Antimicrobial activity against Escherichia coli after 24 hrs by agar diffusion technique; type: functional; settings: for MIC: Escherichia coli, 24 h; in short: as §2
# Klebsiella pneumoniae [23] = test: Antimicrobial activity against Klebsiella pneumoniae after 24 hrs by agar diffusion technique; type: functional; settings: for MIC: Klebsiella pneumoniae, 24 h; in short: as §2
# Staphylococcus aureus [24] = test: Antimicrobial activity against Staphylococcus aureus after 24 hrs by agar diffusion technique; type: functional; settings: for MIC: Staphylococcus aureus, 24 h; in short: as §2
# [25] = Octanol-phosphate buffer partition coefficient, log D at pH 7.4 by spectrophotometry; type: physicochemical
# In short: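 Shake-flask method. A 0.2 mg/mL stock was diluted into pH 7.4 phosphate buffer and mixed with an equal volume of n-octanol, phases mutually presaturated and protected from light. Samples were vortexed 3 min, then shaken 5 h at 25 °C. Both phases were assayed by UV at 270–280 nm. D is the molar concentration ratio, octanol to aqueous.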
Structure (SMILES),zone of inhibition at 4 µg/mL (Pseudomonas aeruginosa [1]),zone of inhibition at 16 µg/mL (Pseudomonas aeruginosa [2]),zone of inhibition at 64 µg/mL (Pseudomonas aeruginosa [3]),zone of inhibition at 128 µg/mL (Pseudomonas aeruginosa [4]),zone of inhibition at 512 µg/mL (Pseudomonas aeruginosa [5]),zone of inhibition at 4 µg/mL (Escherichia coli [6]),zone of inhibition at 16 µg/mL (Escherichia coli [7]),zone of inhibition at 64 µg/mL (Escherichia coli [8]),zone of inhibition at 128 µg/mL (Escherichia coli [9]),zone of inhibition at 512 µg/mL (Escherichia coli [10]),zone of inhibition at 4 µg/mL (Klebsiella pneumoniae [11]),zone of inhibition at 16 µg/mL (Klebsiella pneumoniae [12]),zone of inhibition at 64 µg/mL (Klebsiella pneumoniae [13]),zone of inhibition at 128 µg/mL (Klebsiella pneumoniae [14]),zone of inhibition at 512 µg/mL (Klebsiella pneumoniae [15]),zone of inhibition at 4 µg/mL (Staphylococcus aureus [16]),zone of inhibition at 16 µg/mL (Staphylococcus aureus [17]),zone of inhibition at 64 µg/mL (Staphylococcus aureus [18]),zone of inhibition at 128 µg/mL (Staphylococcus aureus [19]),zone of inhibition at 512 µg/mL (Staphylococcus aureus [20]),further results
CCn1cc(C(=O)O)c(=O)c2cc(F)c(N3CCN(CN4C(=O)c5cccc6cccc(c56)C4=O)CC3)cc21,0 mm,0 mm,0 mm,0 mm,10 mm,0 mm,0 mm,0 mm,0 mm,13 mm,0 mm,0 mm,0 mm,8 mm,9 mm,0 mm,0 mm,0 mm,0 mm,15 mm,logMIC (Pseudomonas aeruginosa [21]): 2.11; MIC (Pseudomonas aeruginosa [21]): 128 µg/mL; logMIC (Escherichia coli [22]): 2.11; MIC (Escherichia coli [22]): 128 µg/mL; logMIC (Klebsiella pneumoniae [23]): 1.81; MIC (Klebsiella pneumoniae [23]): 64 µg/mL; logMIC (Staphylococcus aureus [24]): 2.11; MIC (Staphylococcus aureus [24]): 128 µg/mL; logD [25]: -0.9
CCn1cc(C(=O)O)c(=O)c2cc(F)c(N3CCN(CN4CCOCC4)CC3)cc21,0 mm,0 mm,3 mm,3 mm,15 mm,0 mm,0 mm,0 mm,0 mm,30 mm,0 mm,0 mm,0 mm,0 mm,20 mm,5 mm,7 mm,7 mm,8 mm,10 mm,logMIC (Pseudomonas aeruginosa [21]): 1.2; MIC (Pseudomonas aeruginosa [21]): 16 µg/mL; logMIC (Escherichia coli [22]): 2.11; MIC (Escherichia coli [22]): 128 µg/mL; logMIC (Klebsiella pneumoniae [23]): 2.11; MIC (Klebsiella pneumoniae [23]): 128 µg/mL; logMIC (Staphylococcus aureus [24]): 0; MIC (Staphylococcus aureus [24]): < 1 µg/mL; logD [25]: -0.043
